Data set [1] is described as follows: Plasma half life was determined in pigs. Format: ADME, organism-based, Sus scrofa. Particulars: pig. The method, boiled down:
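Landrace × Duroc × Yorkshire pigs, 25–50 kg, two per compound; single sc dose, 0.5 nmol/kg for analogues, 15 nmol/kg for GLP-1. Jugular catheter blood at 0–72 h, extra early samples for GLP-1; EDTA/aprotinin/bacitracin-stabilized plasma. Unextracted plasma assayed by N-terminal-specific GLP-1 radioimmunoassay against spiked pig-plasma calibrators; half-life calculated per pig, reported as mean ± SD.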

The target of data set [2] is Glucagon-like peptide 1 receptor (Homo sapiens, UniProt P43220). The experiment in a line: Potency measured using recombinant human GLP-1 receptor expressed in Baby Hamster Kidney (BHK)cells. The format is cell-based.

This note sets out measurements from ChEMBL document CHEMBL1133591, “Potent derivatives of glucagon-like peptide-1 with pharmacokinetic properties suitable for once daily administration” (J Med Chem, 2000).

Numbered stars: 1 amine (or outer) side, 2 acyl side, 3 side chain; on linkers, the order of the positions; unused ones are H or OH. Side chains are listed from the residue outwards. Peptide text beside a SMILES is read from it. * marks the point of attachment. ξ: configuration not given here. ξγGlu = O=C(O)C(CCC(=O)[*:2])N[*:1]; Palmitoyl = CCCCCCCCCCCCCCCC(=O)*

Chain of Glucagon-like peptide 1 receptor (P43220 whole entry): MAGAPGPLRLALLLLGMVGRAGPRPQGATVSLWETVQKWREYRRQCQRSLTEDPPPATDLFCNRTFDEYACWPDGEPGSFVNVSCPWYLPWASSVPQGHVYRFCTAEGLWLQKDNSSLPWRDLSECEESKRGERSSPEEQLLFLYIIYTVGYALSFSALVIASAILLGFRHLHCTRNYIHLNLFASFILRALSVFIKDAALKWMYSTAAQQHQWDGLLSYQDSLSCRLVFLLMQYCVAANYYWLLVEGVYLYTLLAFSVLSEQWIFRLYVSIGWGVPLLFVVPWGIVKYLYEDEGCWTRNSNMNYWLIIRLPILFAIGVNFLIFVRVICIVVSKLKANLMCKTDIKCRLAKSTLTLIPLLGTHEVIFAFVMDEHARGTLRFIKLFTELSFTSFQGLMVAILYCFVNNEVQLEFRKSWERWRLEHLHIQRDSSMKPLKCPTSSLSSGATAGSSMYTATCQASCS

Turning to `CCCCCCCCCCCCCCCC(=O)NC(CCC(=O)NCCCC[C@H](NC(=O)[C@@H](NC(=O)[C@H](CC(C)C)NC(=O)[C@H](Cc1c[nH]c2ccccc12)NC(=O)[C@H](C)NC(=O)[C@@H](NC(=O)[C@H](Cc1ccccc1)NC(=O)[C@H](CCC(=O)O)NC(=O)[C@H](CCCN=C(N)N)NC(=O)[C@H](C)NC(=O)[C@H](C)NC(=O)[C@H](CCC(N)=O)NC(=O)CNC(=O)[C@H](CCC(=O)O)NC(=O)[C@H](CC(C)C)NC(=O)[C@H](Cc1ccc(O)cc1)NC(=O)[C@H](CO)NC(=O)[C@H](CO)NC(=O)[C@@H](NC(=O)[C@H](CC(=O)O)NC(=O)[C@H](CO)NC(=O)[C@@H](NC(=O)[C@H](Cc1ccccc1)NC(=O)[C@@H](NC(=O)CNC(=O)[C@H](CCC(=O)O)NC(=O)[C@H](C)NC(=O)[C@@H](N)Cc1c[nH]cn1)[C@@H](C)O)[C@@H](C)O)C(C)C)[C@@H](C)CC)C(C)C)C(=O)NCC(=O)N[C@@H](CCCCN=C(N)N)C(=O)NCC(=O)O)C(=O)O` (stereo partly specified), the half-life in data set [1] is 13 h. Besides, the EC50 in data set [2] is 0.121 nM.
Take `CCCCCCCCCCCCCCCC(=O)NCCC(=O)NCCCC[C@H](NC(=O)[C@H](C)NC(=O)[C@H](C)NC(=O)[C@H](CCC(N)=O)NC(=O)CNC(=O)[C@H](CCC(=O)O)NC(=O)[C@H](CC(C)C)NC(=O)[C@H](Cc1ccc(O)cc1)NC(=O)[C@H](CO)NC(=O)[C@H](CO)NC(=O)[C@@H](NC(=O)[C@H](CC(=O)O)NC(=O)[C@H](CO)NC(=O)[C@@H](NC(=O)[C@H](Cc1ccccc1)NC(=O)[C@@H](NC(=O)CNC(=O)[C@H](CCC(=O)O)NC(=O)[C@H](C)NC(=O)[C@@H](N)Cc1c[nH]cn1)[C@@H](C)O)[C@@H](C)O)C(C)C)C(=O)N[C@@H](CCC(=O)O)C(=O)N[C@@H](Cc1ccccc1)C(=O)N[C@H](C(=O)N[C@@H](C)C(=O)N[C@@H](Cc1c[nH]c2ccccc12)C(=O)N[C@@H](CC(C)C)C(=O)N[C@H](C(=O)N[C@@H](CCCN=C(N)N)C(=O)NCC(=O)N[C@@H](CCCN=C(N)N)C(=O)NCC(=O)O)C(C)C)[C@@H](C)CC`: the half-life in data set [1] was 8.8 h.
Consider `CCCCCCCCCCCC(=O)NC(CCC(=O)NCCCC[C@H](NC(=O)[C@H](C)NC(=O)[C@H](C)NC(=O)[C@H](CCC(N)=O)NC(=O)CNC(=O)[C@H](CCC(=O)O)NC(=O)[C@H](CC(C)C)NC(=O)[C@H](Cc1ccc(O)cc1)NC(=O)[C@H](CO)NC(=O)[C@H](CO)NC(=O)[C@@H](NC(=O)[C@H](CC(=O)O)NC(=O)[C@H](CO)NC(=O)[C@@H](NC(=O)[C@H](Cc1ccccc1)NC(=O)[C@@H](NC(=O)CNC(=O)[C@H](CCC(=O)O)NC(=O)[C@H](C)NC(=O)[C@@H](N)Cc1c[nH]cn1)[C@@H](C)O)[C@@H](C)O)C(C)C)C(=O)N[C@@H](CCC(=O)O)C(=O)N[C@@H](Cc1ccccc1)C(=O)N[C@H](C(=O)N[C@@H](C)C(=O)N[C@@H](Cc1c[nH]c2ccccc12)C(=O)N[C@@H](CC(C)C)C(=O)N[C@H](C(=O)N[C@@H](CCCN=C(N)N)C(=O)NCC(=O)N[C@@H](CCCN=C(N)N)C(=O)NCC(=O)O)C(C)C)[C@@H](C)CC)C(=O)O` (stereo partly specified), for which the half-life in data set [1] was 15 h. Against the preceding molecule, the half-life is about 1.7-fold higher.
In data set [1], `CCCCCCCCCCCCCCCC(=O)NCCCC(=O)NCCCC[C@H](NC(=O)[C@H](C)NC(=O)[C@H](C)NC(=O)[C@H](CCC(N)=O)NC(=O)CNC(=O)[C@H](CCC(=O)O)NC(=O)[C@H](CC(C)C)NC(=O)[C@H](Cc1ccc(O)cc1)NC(=O)[C@H](CO)NC(=O)[C@H](CO)NC(=O)[C@@H](NC(=O)[C@H](CC(=O)O)NC(=O)[C@H](CO)NC(=O)[C@@H](NC(=O)[C@H](Cc1ccccc1)NC(=O)[C@@H](NC(=O)CNC(=O)[C@H](CCC(=O)O)NC(=O)[C@H](C)NC(=O)[C@@H](N)Cc1c[nH]cn1)[C@@H](C)O)[C@@H](C)O)C(C)C)C(=O)N[C@@H](CCC(=O)O)C(=O)N[C@@H](Cc1ccccc1)C(=O)N[C@H](C(=O)N[C@@H](C)C(=O)N[C@@H](Cc1c[nH]c2ccccc12)C(=O)N[C@@H](CC(C)C)C(=O)N[C@H](C(=O)N[C@@H](CCCN=C(N)N)C(=O)NCC(=O)N[C@@H](CCCN=C(N)N)C(=O)NCC(=O)O)C(C)C)[C@@H](C)CC` gave a half-life of 31 h.
Take `CCCCCCCCCCCCCCCC(=O)NC(CCC(=O)NCCCCC(NC(=O)CNC(=O)[C@H](CCCN=C(N)N)NC(=O)CNC(=O)[C@H](CCCN=C(N)N)NC(=O)[C@@H](NC(=O)[C@H](CC(C)C)NC(=O)[C@H](Cc1c[nH]c2ccccc12)NC(=O)[C@H](C)NC(=O)[C@@H](NC(=O)[C@H](Cc1ccccc1)NC(=O)[C@H](CCC(=O)O)NC(=O)[C@H](CCCN=C(N)N)NC(=O)[C@H](C)NC(=O)[C@H](C)NC(=O)[C@H](CCC(N)=O)NC(=O)CNC(=O)[C@H](CCC(=O)O)NC(=O)[C@H](CC(C)C)NC(=O)[C@H](Cc1ccc(O)cc1)NC(=O)[C@H](CO)NC(=O)[C@H](CO)NC(=O)[C@@H](NC(=O)[C@H](CC(=O)O)NC(=O)[C@H](CO)NC(=O)[C@@H](NC(=O)[C@H](Cc1ccccc1)NC(=O)[C@@H](NC(=O)CNC(=O)[C@H](CCC(=O)O)NC(=O)[C@H](C)NC(=O)[C@@H](N)Cc1c[nH]cn1)[C@@H](C)O)[C@@H](C)O)C(C)C)[C@@H](C)CC)C(C)C)C(=O)O)C(=O)O` (stereo partly specified): the 50% effective concentration (EC50) in data set [2] is 0.053 nM.
In data set [1], `CCCCCCCCCCCCCCCC(=O)N[C@@H](CCC(=O)NCCCC[C@H](NC(=O)[C@H](C)NC(=O)[C@H](C)NC(=O)[C@H](CCC(N)=O)NC(=O)CNC(=O)[C@H](CCC(=O)O)NC(=O)[C@H](CC(C)C)NC(=O)[C@H](Cc1ccc(O)cc1)NC(=O)[C@H](CO)NC(=O)[C@H](CO)NC(=O)[C@@H](NC(=O)[C@H](CC(=O)O)NC(=O)[C@H](CO)NC(=O)[C@@H](NC(=O)[C@H](Cc1ccccc1)NC(=O)[C@@H](NC(=O)CNC(=O)[C@H](CCC(=O)O)NC(=O)[C@H](C)NC(=O)[C@@H](N)Cc1cnc[nH]1)[C@@H](C)O)[C@@H](C)O)C(C)C)C(=O)N[C@@H](CCC(=O)O)C(=O)N[C@@H](Cc1ccccc1)C(=O)N[C@H](C(=O)N[C@@H](C)C(=O)N[C@@H](Cc1c[nH]c2ccccc12)C(=O)N[C@@H](CC(C)C)C(=O)N[C@H](C(=O)N[C@@H](CCCNC(=N)N)C(=O)NCC(=O)N[C@@H](CCCNC(=N)N)C(=O)NCC(=O)O)C(C)C)[C@@H](C)CC)C(=O)O` showed a half-life of 14 h.
Turning to `CCCCCCCCCCCCCCCC(=O)NC(CCC(=O)NCCCC[C@H](NC(=O)[C@@H](N)Cc1c[nH]cn1)C(=O)N[C@@H](CCC(=O)O)C(=O)NCC(=O)N[C@H](C(=O)N[C@@H](Cc1ccccc1)C(=O)N[C@H](C(=O)N[C@@H](CO)C(=O)N[C@@H](CC(=O)O)C(=O)N[C@H](C(=O)N[C@@H](CO)C(=O)N[C@@H](CO)C(=O)N[C@@H](Cc1ccc(O)cc1)C(=O)N[C@@H](CC(C)C)C(=O)N[C@@H](CCC(=O)O)C(=O)NCC(=O)N[C@@H](CCC(N)=O)C(=O)N[C@@H](C)C(=O)N[C@@H](C)C(=O)N[C@@H](CCCN=C(N)N)C(=O)N[C@@H](CCC(=O)O)C(=O)N[C@@H](Cc1ccccc1)C(=O)N[C@H](C(=O)N[C@@H](C)C(=O)N[C@@H](Cc1c[nH]c2ccccc12)C(=O)N[C@@H](CC(C)C)C(=O)N[C@H](C(=O)N[C@@H](CCCN=C(N)N)C(=O)NCC(=O)N[C@@H](CCCN=C(N)N)C(=O)NCC(=O)O)C(C)C)[C@@H](C)CC)C(C)C)[C@@H](C)O)[C@@H](C)O)C(=O)O` (stereo partly specified), the EC50 in data set [2] is 1.26 nM.
Same read-out and setting: with `CCCCCCCCCCCCCCCC(=O)NC(CCC(=O)NCCCC[C@H](NC(=O)[C@H](CO)NC(=O)[C@@H](NC(=O)[C@H](CC(=O)O)NC(=O)[C@H](CO)NC(=O)[C@@H](NC(=O)[C@H](Cc1ccccc1)NC(=O)[C@@H](NC(=O)CNC(=O)[C@H](CCC(=O)O)NC(=O)[C@H](C)NC(=O)[C@@H](N)Cc1c[nH]cn1)[C@@H](C)O)[C@@H](C)O)C(C)C)C(=O)N[C@@H](Cc1ccc(O)cc1)C(=O)N[C@@H](CC(C)C)C(=O)N[C@@H](CCC(=O)O)C(=O)NCC(=O)N[C@@H](CCC(N)=O)C(=O)N[C@@H](C)C(=O)N[C@@H](C)C(=O)N[C@@H](CCCN=C(N)N)C(=O)N[C@@H](CCC(=O)O)C(=O)N[C@@H](Cc1ccccc1)C(=O)N[C@H](C(=O)N[C@@H](C)C(=O)N[C@@H](Cc1c[nH]c2ccccc12)C(=O)N[C@@H](CC(C)C)C(=O)N[C@H](C(=O)N[C@@H](CCCN=C(N)N)C(=O)NCC(=O)N[C@@H](CCCN=C(N)N)C(=O)NCC(=O)O)C(C)C)[C@@H](C)CC)C(=O)O` (stereo partly specified) (H-HAEGTFTSDVSK([ξγGlu-Palmitoyl])YLEGQAAREFIAWLVRGRG-OH) the figure was 0.0352 nM.
For `CCCCCCCCCCCCCCCCCC(=O)NC(CCC(=O)NCCCCC(NC(=O)CNC(=O)[C@H](CCCN=C(N)N)NC(=O)CNC(=O)[C@H](CCCN=C(N)N)NC(=O)[C@@H](NC(=O)[C@H](CC(C)C)NC(=O)[C@H](Cc1c[nH]c2ccccc12)NC(=O)[C@H](C)NC(=O)[C@@H](NC(=O)[C@H](Cc1ccccc1)NC(=O)[C@H](CCC(=O)O)NC(=O)[C@H](CCCN=C(N)N)NC(=O)[C@H](C)NC(=O)[C@H](C)NC(=O)[C@H](CCC(N)=O)NC(=O)CNC(=O)[C@H](CCC(=O)O)NC(=O)[C@H](CC(C)C)NC(=O)[C@H](Cc1ccc(O)cc1)NC(=O)[C@H](CO)NC(=O)[C@H](CO)NC(=O)[C@@H](NC(=O)[C@H](CC(=O)O)NC(=O)[C@H](CO)NC(=O)[C@@H](NC(=O)[C@H](Cc1ccccc1)NC(=O)[C@@H](NC(=O)CNC(=O)[C@H](CCC(=O)O)NC(=O)[C@H](C)NC(=O)[C@@H](N)Cc1c[nH]cn1)[C@@H](C)O)[C@@H](C)O)C(C)C)[C@@H](C)CC)C(C)C)C(=O)O)C(=O)O` (stereo partly specified), the 50% effective concentration (EC50) in data set [2] was 0.115 nM.
The same measure, in the same setting: the value for `CCCCCCCCCCCCCCCC(=O)NC(CCC(=O)NCCCC[C@H](NC(=O)[C@H](C)NC(=O)[C@H](C)NC(=O)[C@H](CCC(N)=O)NC(=O)CNC(=O)[C@H](CCC(=O)O)NC(=O)[C@H](CC(C)C)NC(=O)[C@H](Cc1ccc(O)cc1)NC(=O)[C@H](CO)NC(=O)[C@H](CO)NC(=O)[C@@H](NC(=O)[C@H](CC(=O)O)NC(=O)[C@H](CO)NC(=O)[C@@H](NC(=O)[C@H](Cc1ccccc1)NC(=O)[C@@H](NC(=O)CNC(=O)[C@H](CCC(=O)O)NC(=O)[C@H](C)NC(=O)CCc1c[nH]cn1)[C@@H](C)O)[C@@H](C)O)C(C)C)C(=O)N[C@@H](CCC(=O)O)C(=O)N[C@@H](Cc1ccccc1)C(=O)N[C@H](C(=O)N[C@@H](C)C(=O)N[C@@H](Cc1c[nH]c2ccccc12)C(=O)N[C@@H](CC(C)C)C(=O)N[C@H](C(=O)N[C@@H](CCCN=C(N)N)C(=O)NCC(=O)N[C@@H](CCCN=C(N)N)C(=O)NCC(=O)O)C(C)C)[C@@H](C)CC)C(=O)O` (stereo partly specified) was 0.687 nM.
